Test results: ChEMBL document CHEMBL4627281, “A small molecule inhibitor of PCSK9 that antagonizes LDL receptor binding via interaction with a cryptic PCSK9 binding groove” (Bioorg Med Chem, 2020)

Legend:
[1] = target: Proto-oncogene tyrosine-protein kinase Src (Homo sapiens, UniProt P12931); assay: Inhibition of recombinant human full-length N-terminal GST-tagged SRC (1 to 536 residues) expressed in baculovirus expression system using FAM-labelled P4 peptide as substrate preincubated for 10 mins followed by substrate addition and measured after 1 hr in presence of ATP by fluorescence assay
[2] = target: Platelet-derived growth factor receptor beta (Homo sapiens, UniProt P09619); assay: Inhibition of recombinant human N-terminal GST-tagged PDGFRbeta cytoplasmic domain (557 to 1106 residues) expressed in baculovirus expression system using FAM-labelled P22 peptide as substrate preincubated for 10 mins followed by substrate addition and measured after 1 hr in presence of ATP by fluorescence assay
[3] = target: Mast/stem cell growth factor receptor Kit (Homo sapiens, UniProt P10721); assay: Inhibition of recombinant human N-terminal GST-tagged c-Kit (544 to end residues) expressed in baculovirus infected Sf21 insect cells using FAM-labelled P22 peptide as substrate preincubated for 10 mins followed by substrate addition and measured after 1 hr in presence of ATP by fluorescence assay
PCSK9/LDLR = PCSK9/LDLR (Homo sapiens, UniProt Q8NBP7); assay: Inhibition of recombinant human His-tagged PCSK9 interaction with recombinant LDLR AB domain (unknown origin) measured after 3 hrs by horseradish peroxidase-coupled TMB substrate based spectrophotometry; format: protein assay
How it was run: (§1)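 ELISA plates pre-coated with LDLR-EGF-AB domain. Compounds serially diluted from 10 mM DMSO stocks in reaction buffer, with 7 ng His-tagged human PCSK9 added, 3 h at room temperature with shaking. Binding detected with biotinylated anti-His antibody (1 h), then HRP-streptavidin (20 min), then substrate (15 min); absorbance read at 450/540 nm. IC50 taken from the % inhibition curve.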

[4] = target: Tyrosine-protein kinase ABL1 (Homo sapiens, UniProt P00519); assay: Inhibition of recombinant human N-terminal His-tagged Abl (2 to 1130 residues) expressed in baculovirus expression system using FAM-labelled P2 peptide as substrate preincubated for 10 mins followed by substrate addition and measured after 1 hr in presence of ATP by fluorescence assay
[5] = target: PCSK9/LDLR (Homo sapiens) (UniProt Q8NBP7+P01130); assay: Inhibition of recombinant human His-tagged PCSK9 interaction with recombinant LDLR AB domain (unknown origin) at higher concentration measured after 3 hrs by horseradish peroxidase-coupled TMB substrate based spectrophotometry relative to control; format: protein assay; how it was run: as §1
[6] = Clearance in CD1 mouse at 0.4 mg/kg, iv administered as cassette dose measured upto 24 hrs by LC-MS/MS analysis; format: ADME, organism-based; conditions: in vivo
How it was run: (§2)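 Male CD1 mice (second cassette 28–29 g, 7–8 weeks) given one IV 5-in-1 cassette at 0.4 mg/kg per compound in 5% DMAC/5% Solutol HS15/90% saline. Blood (~20 µL) into K2EDTA from the facial vein at 0.083–24 h, terminal bleed by cardiac puncture under isoflurane. Blood diluted with deionised water, stored at −80 °C, analysed by positive-ESI mass spectrometry.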

[7] = tested on: PCSK9/LDLR (Homo sapiens), Q8NBP7+P01130 [D374Y]; assay: Inhibition of PCSK9 D374Y mutant (unknown origin) and LDLR protein-protein interaction in human HepG2 cells assessed as increase in Bodipy FL-labelled LDL uptake preincubated for 16 hrs followed by Bodipy FL-labelled LDL addition and measured after 4 hrs by fluorescence assay; format: cell-based
How it was run: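 HepG2 cells seeded at 2 × 10^5 cells/mL and attached overnight, then incubated 16 h with PCSK9-D374Y (2 μg/mL) plus compound (0.1 or 1 µM). Medium replaced with 10 μg/mL Bodipy FL LDL for 4 h. Cells washed with warm PBS; fluorescence read at ex 485/em 530 nm. Mean ± S.D.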

[8] = Volume of distribution at steady state in CD1 mouse at 0.4 mg/kg, iv administered as cassette dose measured upto 24 hrs by LC-MS/MS analysis; format: ADME, organism-based; conditions: in vivo, read-out: Vdss; how it was run: as §2
[9] = Mean residence time (0 to infinity) in CD1 mouse at 0.4 mg/kg, iv administered as cassette dose measured upto 24 hrs by LC-MS analysis; format: ADME, organism-based; conditions: in vivo; how it was run: as §2
[10] = AUClast in CD1 mouse at 0.4 mg/kg, iv administered as cassette dose measured upto 24 hrs by LC-MS/MS analysis; format: ADME, organism-based; parameters: time < 24 hr, dose 0.4 mg/kg, route intravenous; conditions: in vivo; how it was run: as §2
[11] = AUCinfinity in CD1 mouse at 0.4 mg/kg, iv administered as cassette dose measured upto 24 hrs by LC-MS/MS analysis; format: ADME, organism-based; parameters: dose 0.4 mg/kg, route intravenous, time infinity; conditions: in vivo; how it was run: as §2
[12] = Terminal half life in CD1 mouse at 0.4 mg/kg, iv administered as cassette dose measured upto 24 hrs by LC-MS/MS analysis; format: ADME, organism-based; conditions: in vivo, read-out: beta t1/2 (converted); how it was run: as §2

Sequence of Tyrosine-protein kinase ABL1 (P00519 whole entry, the tested form may be a part): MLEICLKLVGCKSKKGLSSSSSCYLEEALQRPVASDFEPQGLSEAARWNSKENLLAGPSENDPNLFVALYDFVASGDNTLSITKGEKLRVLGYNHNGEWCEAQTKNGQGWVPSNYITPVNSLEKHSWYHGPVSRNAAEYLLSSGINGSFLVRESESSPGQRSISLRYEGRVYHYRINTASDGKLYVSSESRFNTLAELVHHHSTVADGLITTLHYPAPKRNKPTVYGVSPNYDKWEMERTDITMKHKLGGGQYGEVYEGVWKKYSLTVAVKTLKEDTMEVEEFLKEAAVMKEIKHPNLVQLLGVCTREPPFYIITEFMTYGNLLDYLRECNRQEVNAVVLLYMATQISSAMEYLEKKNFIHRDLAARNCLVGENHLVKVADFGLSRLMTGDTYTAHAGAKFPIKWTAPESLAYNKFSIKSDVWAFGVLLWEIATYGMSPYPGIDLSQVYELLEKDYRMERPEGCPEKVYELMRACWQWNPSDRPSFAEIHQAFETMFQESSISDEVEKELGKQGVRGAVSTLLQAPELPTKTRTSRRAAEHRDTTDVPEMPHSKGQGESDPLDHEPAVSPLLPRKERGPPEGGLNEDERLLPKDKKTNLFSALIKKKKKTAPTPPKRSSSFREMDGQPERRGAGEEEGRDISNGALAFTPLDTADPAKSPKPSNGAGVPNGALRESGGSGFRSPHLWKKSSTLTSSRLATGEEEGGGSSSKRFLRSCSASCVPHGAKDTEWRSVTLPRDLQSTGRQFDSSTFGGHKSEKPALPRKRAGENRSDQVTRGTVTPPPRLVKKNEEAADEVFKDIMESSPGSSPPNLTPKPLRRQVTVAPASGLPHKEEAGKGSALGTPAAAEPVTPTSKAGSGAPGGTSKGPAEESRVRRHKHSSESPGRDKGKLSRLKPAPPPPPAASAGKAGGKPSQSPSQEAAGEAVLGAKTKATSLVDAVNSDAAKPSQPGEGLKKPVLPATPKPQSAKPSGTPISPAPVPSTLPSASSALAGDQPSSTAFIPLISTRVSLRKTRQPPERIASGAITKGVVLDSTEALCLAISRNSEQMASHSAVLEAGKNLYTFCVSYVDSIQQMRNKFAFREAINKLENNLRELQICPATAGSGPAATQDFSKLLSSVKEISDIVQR
Sequence of PCSK9/LDLR (Q8NBP7 31-152 limits assumed): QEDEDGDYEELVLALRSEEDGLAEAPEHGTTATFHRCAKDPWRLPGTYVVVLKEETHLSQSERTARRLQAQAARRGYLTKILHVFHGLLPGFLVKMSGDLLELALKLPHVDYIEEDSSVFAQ
Sequence of PCSK9/LDLR (Q8NBP7 153-692 limits assumed): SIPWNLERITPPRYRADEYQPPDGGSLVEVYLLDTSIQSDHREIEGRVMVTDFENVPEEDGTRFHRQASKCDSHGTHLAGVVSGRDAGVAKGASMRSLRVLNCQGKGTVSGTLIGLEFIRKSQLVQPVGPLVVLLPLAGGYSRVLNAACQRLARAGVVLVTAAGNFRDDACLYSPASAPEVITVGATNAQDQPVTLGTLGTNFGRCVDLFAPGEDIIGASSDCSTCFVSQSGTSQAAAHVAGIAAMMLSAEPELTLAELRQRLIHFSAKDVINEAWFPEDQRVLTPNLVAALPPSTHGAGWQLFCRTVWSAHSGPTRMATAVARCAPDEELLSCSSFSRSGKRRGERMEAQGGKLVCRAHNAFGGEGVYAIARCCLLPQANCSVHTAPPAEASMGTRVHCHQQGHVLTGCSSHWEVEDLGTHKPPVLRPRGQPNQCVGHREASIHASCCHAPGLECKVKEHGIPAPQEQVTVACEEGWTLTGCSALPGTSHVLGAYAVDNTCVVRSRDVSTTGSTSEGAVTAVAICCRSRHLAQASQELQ
Sequence of PCSK9/LDLR (P01130 22-860 partner limits assumed): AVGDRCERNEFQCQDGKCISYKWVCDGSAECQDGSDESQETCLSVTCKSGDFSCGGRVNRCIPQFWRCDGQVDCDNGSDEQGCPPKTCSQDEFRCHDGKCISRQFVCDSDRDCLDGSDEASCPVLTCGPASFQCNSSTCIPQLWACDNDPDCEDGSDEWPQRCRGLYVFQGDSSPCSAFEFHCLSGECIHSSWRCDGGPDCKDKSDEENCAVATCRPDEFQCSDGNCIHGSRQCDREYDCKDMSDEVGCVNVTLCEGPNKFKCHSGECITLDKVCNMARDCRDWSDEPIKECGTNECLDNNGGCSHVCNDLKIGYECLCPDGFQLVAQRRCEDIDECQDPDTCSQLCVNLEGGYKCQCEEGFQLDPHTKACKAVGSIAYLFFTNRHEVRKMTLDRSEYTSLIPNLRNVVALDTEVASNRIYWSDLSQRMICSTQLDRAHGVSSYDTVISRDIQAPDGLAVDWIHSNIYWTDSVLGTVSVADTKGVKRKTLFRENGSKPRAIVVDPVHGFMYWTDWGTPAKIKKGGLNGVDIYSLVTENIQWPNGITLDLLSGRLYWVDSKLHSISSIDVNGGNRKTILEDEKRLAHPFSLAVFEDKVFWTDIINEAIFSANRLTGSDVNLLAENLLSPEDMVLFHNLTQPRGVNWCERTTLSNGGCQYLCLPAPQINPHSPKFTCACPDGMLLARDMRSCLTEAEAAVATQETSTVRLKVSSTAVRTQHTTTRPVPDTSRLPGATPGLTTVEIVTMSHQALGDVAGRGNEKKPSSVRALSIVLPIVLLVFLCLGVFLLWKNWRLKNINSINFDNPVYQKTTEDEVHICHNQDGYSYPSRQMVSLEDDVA
Sequence of Mast/stem cell growth factor receptor Kit (P10721 whole entry, the tested form may be a part): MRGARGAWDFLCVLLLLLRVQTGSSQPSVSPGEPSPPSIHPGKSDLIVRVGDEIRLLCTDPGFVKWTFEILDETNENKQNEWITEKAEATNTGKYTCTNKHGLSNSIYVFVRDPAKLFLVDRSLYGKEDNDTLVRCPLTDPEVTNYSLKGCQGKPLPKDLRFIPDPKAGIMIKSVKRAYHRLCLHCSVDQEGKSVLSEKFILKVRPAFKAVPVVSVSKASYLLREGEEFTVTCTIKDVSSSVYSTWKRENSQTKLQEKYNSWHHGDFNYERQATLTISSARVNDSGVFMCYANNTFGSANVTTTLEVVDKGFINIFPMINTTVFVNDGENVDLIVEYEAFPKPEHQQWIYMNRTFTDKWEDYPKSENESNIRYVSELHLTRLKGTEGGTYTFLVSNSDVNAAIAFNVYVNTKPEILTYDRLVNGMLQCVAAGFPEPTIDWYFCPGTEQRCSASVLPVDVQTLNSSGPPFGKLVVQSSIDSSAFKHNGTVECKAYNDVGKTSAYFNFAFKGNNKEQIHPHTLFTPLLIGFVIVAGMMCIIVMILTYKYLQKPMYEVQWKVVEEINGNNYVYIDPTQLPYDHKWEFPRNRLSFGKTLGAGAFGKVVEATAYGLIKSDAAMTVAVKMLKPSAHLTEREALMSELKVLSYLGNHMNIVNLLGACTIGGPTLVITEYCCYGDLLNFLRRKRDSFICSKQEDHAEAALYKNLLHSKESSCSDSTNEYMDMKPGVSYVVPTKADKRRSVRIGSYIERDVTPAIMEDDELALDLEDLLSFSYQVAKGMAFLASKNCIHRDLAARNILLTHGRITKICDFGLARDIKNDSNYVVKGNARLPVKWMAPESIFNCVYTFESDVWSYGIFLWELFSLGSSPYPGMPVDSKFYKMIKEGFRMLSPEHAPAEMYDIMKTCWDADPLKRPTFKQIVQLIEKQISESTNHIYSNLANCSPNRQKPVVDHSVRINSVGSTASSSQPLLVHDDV
Sequence of Proto-oncogene tyrosine-protein kinase Src (P12931 2-536 limits assumed): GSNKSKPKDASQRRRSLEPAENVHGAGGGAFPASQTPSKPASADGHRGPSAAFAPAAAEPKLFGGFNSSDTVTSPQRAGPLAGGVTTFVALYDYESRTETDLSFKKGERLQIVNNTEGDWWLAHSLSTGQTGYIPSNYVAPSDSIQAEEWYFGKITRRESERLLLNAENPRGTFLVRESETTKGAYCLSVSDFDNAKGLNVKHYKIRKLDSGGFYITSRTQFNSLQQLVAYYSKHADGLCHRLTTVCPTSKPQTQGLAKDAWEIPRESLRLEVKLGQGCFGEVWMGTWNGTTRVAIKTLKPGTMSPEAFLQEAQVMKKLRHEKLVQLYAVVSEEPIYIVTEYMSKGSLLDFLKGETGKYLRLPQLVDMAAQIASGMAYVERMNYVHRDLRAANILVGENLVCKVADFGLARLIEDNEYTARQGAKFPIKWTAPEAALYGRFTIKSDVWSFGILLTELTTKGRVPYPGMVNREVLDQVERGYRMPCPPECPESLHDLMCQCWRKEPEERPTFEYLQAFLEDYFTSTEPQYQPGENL
Sequence of PCSK9/LDLR (Homo sapiens) (P01130 22-860 partner limits assumed): as the sequence (P01130 22-860 partner limits assumed) above
Sequence of PCSK9/LDLR (Homo sapiens) (Q8NBP7 31-152 limits assumed): as the sequence (Q8NBP7 31-152 limits assumed) above
Sequence of PCSK9/LDLR (Homo sapiens) (Q8NBP7 153-692 limits assumed): as the sequence (Q8NBP7 153-692 limits assumed) above

| SMILES | IC50 [1] [µM] | IC50 [2] [µM] | IC50 [3] [nM] | IC50 (PCSK9/LDLR) [µM] | IC50 [4] [µM] | Imax [5] [%] | clearance [6] [mL/min/kg] | inhibition [7] | Vd [8] [L/kg] | MRT inf [9] [h] | AUC(0-t) at 24 h [10] [ng·h/mL] | AUC(0-inf) [11] [ng·h/mL] | half-life [12] [min] |
| --- | --- | --- | --- | --- | --- | --- | --- | --- | --- | --- | --- | --- | --- |
| Cc1cn(-c2cc(NC(=O)c3ccc(C)c(Nc4nccc(-c5ccccc5)n4)c3)cc(C(F)(F)F)c2)cn1 | > 10 | 2.48 | 592 | 8.4 | – | – | – | – | – | – | – | – | – |
| Cc1cc(-c2cc(NC(=O)c3ccc(C)c(Nc4nccc(-c5ccc(F)cc5)n4)c3)cc(N3CCN(C)CC3)c2)on1 | > 10 | 5.52 | 3100 | 10.7 | > 10 | – | – | – | – | – | – | – | – |
| Cc1cn(-c2cc(NC(=O)c3ccc(C)c(Nc4nccc(-c5ccccc5)n4)c3)cc(N3CCN(C)CC3)c2)cn1 | > 10 | > 10 | 2880 | 0.758 | > 10 | > 35 | 32.8 | Dose-dependent effect | 4.3 | 2.16 | 189 | 204 | 133 |
| Cc1cn(-c2cc(CN3CCCC[C@H]3C(N)=O)cc(NC(=O)c3ccc(C)c(Nc4nccc(-c5ccc(F)cc5)n4)c3)c2)cn1 | > 10 | > 10 | 9870 | 2.57 | > 10 | – | – | – | – | – | – | – | – |
| Cc1cn(-c2cc(NC(=O)c3ccc(C)c(Nc4nccc(-c5ccc(F)cc5)n4)c3)cc(N3CCOCC3)c2)cn1 | > 10 | > 10 | 790 | 40.1 | > 10 | – | – | – | – | – | – | – | – |
| Cc1cn(-c2cc(NC(=O)c3ccc(C)c(Oc4ccccc4)c3)cc(C(F)(F)F)c2)cn1 | > 10 | > 10 | 618 | 13.4 | > 10 | – | 12.5 | – | 1.69 | 2.27 | 508 | 541 | 129 |
| Cc1cn(-c2cc(NC(=O)c3ccc(C)c(C(=O)c4cccc(C#N)c4)c3)cc(N3CCN(C)CC3)c2)cn1 | > 10 | > 10 | > 10000 | 2.13 | > 10 | – | 81 | – | 4.7 | 0.96 | 78 | 83 | 65.4 |
| Cc1cn(-c2cc(CN3CCCC[C@H]3C(=O)O)cc(NC(=O)c3ccc(C)c(Nc4nccc(-c5ccc(F)cc5)n4)c3)c2)cn1 | > 10 | > 10 | > 10000 | 14 | > 10 | – | – | – | – | – | – | – | – |
| Cc1cn(-c2cc(NC(=O)c3ccc(C)c(Nc4nccc(-c5ccccc5)n4)c3)cc(N3CCNCC3)c2)cn1 | 4.36 | 1.51 | 1490 | 0.491 | – | – | 52.5 | – | 3.74 | 1.19 | 116 | 127 | 98.4 |
| Cc1cn(-c2cc(CCS(N)(=O)=O)cc(NC(=O)c3ccc(C)c(Nc4nccc(-c5ccccc5)n4)c3)c2)cn1 | > 10 | > 10 | 6000 | 13.4 | > 10 | – | 110 | – | 1.72 | 0.239 | 58.5 | 63.7 | 13 |
| Cc1cn(-c2cc(CN3CCN(C)CC3)cc(NC(=O)c3ccc(C)c(Nc4nccc(-c5ccccc5)n4)c3)c2)cn1 | > 10 | 5.42 | 2570 | 0.714 | > 10 | – | 35.7 | – | 5.65 | 2.66 | 166 | 187 | 197 |
| Cc1ccc(C(=O)Nc2cccc(N3CCN(C)CC3)c2)cc1Nc1nccc(-c2ccc(F)cc2)n1 | > 10 | > 10 | 93 | 3.29 | > 10 | – | – | – | – | – | – | – | – |
| Cc1ccc(C(=O)Nc2cc(N3CCN(C)CC3)cc(-n3cnc(C)c3)c2)cc1 | > 10 | > 10 | > 10000 | 26.3 | > 10 | – | – | – | – | – | – | – | – |
| Cc1cn(-c2cc(CN3CCC[C@H](N)C3)cc(NC(=O)c3ccc(C)c(Nc4nccc(-c5ccc(F)cc5)n4)c3)c2)cn1 | > 10 | 2.04 | 1960 | 0.428 | > 10 | – | 23.5 | – | 13.3 | 10.4 | 243 | 297 | 648 |
| Cc1cn(-c2cc(CCC(=O)O)cc(NC(=O)c3ccc(C)c(Nc4nccc(-c5ccccc5)n4)c3)c2)cn1 | > 10 | > 10 | 347 | 9.28 | > 10 | – | – | – | – | – | – | – | – |
| Cc1cn(-c2cc(/C=C/C(=O)O)cc(NC(=O)c3ccc(C)c(Nc4nccc(-c5ccccc5)n4)c3)c2)cn1 | > 10 | > 10 | 2770 | 11.3 | > 10 | – | – | – | – | – | – | – | – |
| Cc1cn(-c2cc(NC(=O)c3ccc(C)c(Nc4nccc(-c5cccnc5)n4)c3)cc(C(F)(F)F)c2)cn1 [NILOTINIB] | – | – | – | 9.8 | – | – | – | – | – | – | – | – | – |
| CCCCc1cc(NC(=O)c2ccc(C)c(Nc3nccc(-c4ccccc4)n3)c2)cc(-n2cnc(C)c2)c1 | > 10 | > 10 | 302 | 7.41 | – | – | – | – | – | – | – | – | – |
